Calls of active or inactive are those of the source. No cut-off for these calls is given here.
How the values were obtained:
[1] = Cytotoxicity against rat L6 cells; assay type: cell-based
Summary of the method: (§1)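 Alamar blue-based viability assays were run on bloodstream T. b. rhodesiense STIB900 and on rat skeletal myoblast L6 cells. Podophyllotoxin was the reference drug for L6.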

Plasmodium falciparum = assay: Antimicrobial activity against intraerythrocytic stage of Plasmodium falciparum NF54 infected in human erythrocytes by [3H]hypoxanthine incorporation assay; assay type: functional, organism-based
Summary of the method: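 Erythrocytic P. falciparum NF54 (chloroquine-sensitive) was tested with a [³H]hypoxanthine incorporation read-out.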

[2] = Binding affinity to 5'-biotin-CGAATTCGTCTCCGAATTCG-3' hairpin DNA (unknown origin) after 5 mins by SPR analysis
Summary of the method: (§2)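 SPR at 25 °C in MES buffer (10 mM MES, 1 mM EDTA, 100 mM NaCl, 0.005% P20, pH 6.25). Biotinylated hairpins were captured on streptavidin chips to about 400 RU, with a blank reference flow cell. A compound dilution series (from 5 mM stocks) was injected at 20 µL/min with 5 min association and 5 min dissociation. Surfaces were regenerated with 200 mM NaCl/10 mM NaOH. Equilibrium constants came from fits to a one- or two-site model.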

[3] = Selectivity index, ratio of CC50 for rat L6 cells to IC50 for Plasmodium falciparum NF54
[4] = system: Trypanosoma brucei rhodesiense; assay: Antimicrobial activity against trypomastigote stage of Trypanosoma brucei rhodesiense STIB900 infected in rat L6 cells after 96 hrs by Alamar Blue assay; assay type: functional, organism-based; details: STIB900, L6, 96 h; summary of the method: as §1
[5] = Binding affinity to 5'-biotin-CGCGCGCGTTTTCGCGCGCG-3' hairpin DNA (unknown origin) hairpin DNA after 5 mins by SPR analysis; summary of the method: as §2
[6] = Selectivity ratio of K for 5'-biotin-CGAATTCGTCTCCGAATTCG-3' hairpin DNA (unknown origin) to K for 5'-biotin-CATATATATCCCCATATATATG-3' hairpin DNA (unknown origin)
[7] = Selectivity index, ratio of CC50 for rat L6 cells to IC50 for Trypanosoma brucei rhodesiense; assay type: functional
Summary of the method: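 Selectivity index was calculated as L6 CC₅₀ divided by the T. b. rhodesiense IC₅₀, both from the Alamar blue assays.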

[8] = system: Trypanosoma brucei rhodesiense; assay: Antimicrobial activity against bloodstream form of Trypanosoma brucei rhodesiense STIB900 infected in acute HAT NMRI mouse model assessed as mean day of relapse at 20 mg/kg, ip administered for 4 days; assay type: functional; details: route intraperitoneal
Summary of the method: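 Acute-stage mouse model infected with T. b. rhodesiense STIB900, in groups of four mice. Compound was formulated in 100% DMSO and diluted 10-fold in distilled water. It was given on four consecutive days from day 3 post-infection at 0.1 mL/10 g. Three infected mice were left untreated. Parasitaemia was checked in tail-blood smears up to day 60; relapse-free mice were counted as cured. Mean relapse day is the post-infection day of relapse.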

[9] = Binding affinity to 5'-biotin-CATATATATCCCCATATATATG-3' hairpin DNA (unknown origin) after 5 mins by SPR analysis; summary of the method: as §2
Mus musculus = assay: Acute toxicity in NMRI mouse infected with bloodstream form of Trypanosoma brucei rhodesiense STIB900 at 20 mg/kg, ip administered for 4 days; assay type: organism-based; parameters: dose 20 mg/kg, route intraperitoneal; details: in vivo, 96 h
Trypanosoma brucei = assay: Antimicrobial activity against Trypanosoma brucei GVR35 infected in NMRI mouse late stage model at 20 mg/kg, ip administered for 5 days; assay type: functional, organism-based; parameters: dose 20 mg/kg
[10] = system: Trypanosoma brucei rhodesiense; assay: Antimicrobial activity against bloodstream form of Trypanosoma brucei rhodesiense STIB900 infected in acute HAT NMRI mouse model assessed as mean day of relapse at 5 mg/kg, ip administered for 4 days; assay type: functional; details: route intraperitoneal
[11] = system: Trypanosoma brucei rhodesiense; assay: Antimicrobial activity against bloodstream form of Trypanosoma brucei rhodesiense STIB900 infected in acute HAT NMRI mouse model assessed as mean day of relapse at 50 mg/kg, po administered for 4 days; assay type: functional

SMILES	CC50 [1]	IC50 (Plasmodium falciparum)	K [2]	Ratio CC50/IC50 [3]	IC50 [4]	K [5]	Selectivity ratio [6]	Ratio CC50/IC50 [7]	Time [8]	K [9]	Activity (Mus musculus)	Activity (Trypanosoma brucei)	Time [10]	Time [11]
CC(C)/N=C(\N)Nc1ccc(NC(=O)c2ccc(N/C(N)=N/C(C)C)cc2)cc1.Cl	103 µM	0.446 µM	9.8 ×10⁵ /M	231	0.011 µM	< 1 ×10⁵ /M	2.5	9364	>60 days	4 ×10⁵ /M	–	–	–	–
C/N=C(\N)Nc1ccc(NC(=O)Nc2ccc(N/C(N)=N/C)cc2)cc1.Cl	177 µM	0.192 µM	–	922	0.264 µM	–	–	670	–	–	–	–	–	–
CC(C)/N=C(\N)Nc1ccc(NC(=O)Nc2ccc(N/C(N)=N/C(C)C)cc2)cc1.Cl	126 µM	0.437 µM	–	288	0.049 µM	–	–	2571	10 days	–	Toxic	–	–	–
Nc1nc(N)nc(Nc2ccc([As]3SCC(CO)S3)cc2)n1 (configuration not stated) [MELARSOPROL]	–	–	–	–	–	–	–	>1000	–	–	–	–	–	–
N/C(=N\OCc1ccccc1)Nc1ccc(NC(=O)c2ccc(N/C(N)=N/OCc3ccccc3)cc2)cc1	6.6 µM	2.83 µM	–	–	3.13 µM	–	–	–	–	–	–	–	–	–
CC/N=C(\N)Nc1ccc(NC(=O)c2ccc(N/C(N)=N/CC)cc2)cc1.Cl	118 µM	0.232 µM	8.1 ×10⁵ /M	509	0.009 µM	< 1 ×10⁵ /M	1.5	13111	>60 days	5.2 ×10⁵ /M	–	–	–	–
N=C(N)Nc1ccc(NC(=O)c2ccc(NC(=N)N)cc2)cc1	–	–	–	–	–	–	–	–	–	–	–	inactive	>60 days	>60 days
N/C(=N\OC1CCCCO1)Nc1ccc(NC(=O)c2ccc(N/C(N)=N/OC3CCCCO3)cc2)cc1 (configuration not stated)	160 µM	42.6 µM	–	–	51.4 µM	–	–	–	–	–	–	–	–	–
N/C(=N\O)Nc1ccc(NC(=O)c2ccc(N/C(N)=N/O)cc2)cc1	100 µM	3.58 µM	–	–	4.88 µM	–	–	–	–	–	–	–	–	–
CC/N=C(\N)Nc1ccc(NC(=O)Nc2ccc(N/C(N)=N/CC)cc2)cc1.Cl	116 µM	0.397 µM	0.19 ×10⁵ /M	292	0.09 µM	–	–	1289	18.3 days	0.15 ×10⁵ /M	Toxic	–	–	–
CO/N=C(\N)Nc1ccc(NC(=O)c2ccc(N/C(N)=N/OC)cc2)cc1	141 µM	7.49 µM	–	–	56 µM	–	–	–	–	–	–	–	–	–
C/N=C(\N)Nc1ccc(NC(=O)c2ccc(N/C(N)=N/C)cc2)cc1.Cl	173 µM	1.02 µM	–	169	0.177 µM	–	–	977	–	–	–	–	–	–

Reference: ChEMBL document CHEMBL3259603, “Antiprotozoal activity and DNA binding of N-substituted N-phenylbenzamide and 1,3-diphenylurea bisguanidines” (Eur J Med Chem, 2014)
